# HTRA1 inhibitor = inhibitors of human serine peptidase HTRA1. Q92743. recombinant HTRA1, FP-rhodamine activity-based probe, fluorescence polarization. inhibition, % at 5.96 µM. 340,000 tested, 0.5% active. AID 504803; in the data active = inhibition above about 36%;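 note: 0% = enzyme with DMSO and 100% = wells lacking enzyme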
# PAFAH2 inh = inhibitors of human PAFAH2; Q99487; recombinant PAFAH2, FP-rhodamine activity probe, fluorescence polarization; inhibition, % at 3.39 µM; 340,000 tested, 0.99% active; AID 492956;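 active = inhibition above the mean over all tested compounds plus 3 SD, cut at about 30% in these data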;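 note: inhibitors block probe labeling of enzyme so polarization drops; 0% = enzyme with DMSO and 100% = wells lacking PAFAH2 protein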
# PAFAH1B2 inh = PAFAH1B2 (human) inhibition; recombinant PAFAH1B2, FP-rhodamine activity probe, fluorescence polarization; inhibition, % at 3.39 µM; 340,000 tested, 1.2% active; AID 492953;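 active = inhibition above the mean of all tested compounds plus 3 SD, cut at about 24% in these data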;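 note: 0% = enzyme with DMSO and 100% = wells lacking PAFAH1B2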
# mABHD4 FP = inhibitors of mouse ABHD4 | inhibition, % at 8.92 µM | purified mABHD4, FP-Rh probe fluorescence polarization | AID 720543 | 370,000 tested, 0.54% active;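 active = inhibition exceeding the mean over every tested compound plus 3 SD, cut at about 30% in these data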;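 note: 0% = plate median of compound wells and 100% = S159A mutant with DMSO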
#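 Assay system: mouse ABHD4 enzyme, wild type / Also added: fluorescent activity-based probe FP-Rh / Doses: single nominal dose of 8.92 µM, 0.89% DMSO final / Timing: 45 min compound pre-incubation plus 60 min probe step, 25 °C / Signal: FP readout, ex 525 nm / em 598 nm / Control set: S159A mutant/DMSO as 100%, compound-well median as 0%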
# pPAFAH inh = pPAFAH (human) enzyme inhibition. 330,000 tested, 1.5% active. recombinant pPAFAH, FP-rhodamine probe fluorescence polarization. AID 463082. inhibition, % at 3.39 µM;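 active = inhibition above the mean inhibition across the screen plus 3 SD, cut at about 25% in these data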;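 note: inhibitors block binding of the rhodamine activity-based probe so polarization drops; 0% = enzyme with DMSO and 100% = wells lacking pPAFAH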
# Target sequence (Q13093 whole entry, looked up): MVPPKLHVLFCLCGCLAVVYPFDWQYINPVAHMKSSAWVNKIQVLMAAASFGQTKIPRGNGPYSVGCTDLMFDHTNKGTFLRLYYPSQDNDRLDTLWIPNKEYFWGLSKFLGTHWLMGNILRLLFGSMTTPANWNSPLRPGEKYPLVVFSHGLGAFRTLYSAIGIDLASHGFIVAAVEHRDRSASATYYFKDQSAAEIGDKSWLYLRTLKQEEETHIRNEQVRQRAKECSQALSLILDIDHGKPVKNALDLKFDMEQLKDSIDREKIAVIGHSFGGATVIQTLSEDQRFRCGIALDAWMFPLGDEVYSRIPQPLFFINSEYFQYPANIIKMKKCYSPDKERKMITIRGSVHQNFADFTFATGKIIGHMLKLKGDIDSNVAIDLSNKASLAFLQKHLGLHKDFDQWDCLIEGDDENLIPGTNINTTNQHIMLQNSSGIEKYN
# PAFAH1B3 FP inh = inhibitors of human PAFAH1B3; Q15102; recombinant PAFAH1B3, FP-rhodamine probe, fluorescence polarization; inhibition, % at 3.39 µM; 340,000 tested, 0.28% active;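 active = inhibition above the screen-wide average of all tested compounds plus 3 SD, cut at about 25% in these data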;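 note: 0% = enzyme with DMSO only and 100% = wells lacking PAFAH1B3 protein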
# Target sequence (Q15102 whole entry, looked up): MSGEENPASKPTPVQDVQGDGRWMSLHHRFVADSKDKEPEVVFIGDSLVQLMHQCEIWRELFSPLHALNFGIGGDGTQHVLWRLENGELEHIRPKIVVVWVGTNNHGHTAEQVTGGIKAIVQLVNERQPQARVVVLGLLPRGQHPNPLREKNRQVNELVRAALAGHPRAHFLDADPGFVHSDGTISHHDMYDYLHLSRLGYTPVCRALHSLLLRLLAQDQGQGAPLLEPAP
# PAFAH2 confirm = PAFAH2 (human) inhibition, confirmed; 2,300 tested, 65% active; AID 493030; inhibition, % at 3.39 µM; recombinant PAFAH2, FP-rhodamine activity probe, fluorescence polarization; shares compounds with PAFAH2 inh;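 active = mean inhibition over three repeats above a set limit taken from the earlier primary screen, cut at about 30% in these data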;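 note: inhibitor blocks binding of rhodamine activity probe so polarization falls; 0% = enzyme with DMSO and 100% = wells lacking PAFAH2 protein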
# * = called active by the depositor; . = no result shown. Sampled rows, rich in hits. Any-hit rate of the full collection: about 2.8%.
SMILES,HTRA1 inhibitor,PAFAH2 inh,PAFAH1B2 inh,mABHD4 FP,pPAFAH inh,PAFAH1B3 FP inh,PAFAH2 confirm
Oc1c(Cl)cc(Cl)cc1/C=N/c1nccs1,6,10,6,0,19,9,.
O=C(N/N=C/C(Br)=C/c1ccccc1)NC1CCCCC1,-43,-4,-4,-13,25,9,.
O=C(COC(=O)c1ccccc1)NCCC1=CCCCC1,-1,35*,2,3,9,0,31*
CCOc1ccc(CCNC(=O)COC(=O)/C=C/c2ccc(C)o2)cc1OCC,1,4,-2,5,6,-2,.
COc1ccc(S(=O)(=O)N2CCOCC2)cc1NC(=O)CN1CCCc2ccccc21,-4,66*,2,-1,2,16,56*
COC[C@@H]1CCCN1c1cccc2c1S(=O)(=O)N1CC[C@@H](C1)O2,.,.,.,5,.,.,.
O=C(COC(=O)c1cccc(N2C(=O)C3CC=CCC3C2=O)c1)c1ccccc1 (stereo unspecified),-5,35*,4,-5,5,13,27
Cc1ncc(CSc2nccc(=O)[nH]2)c(CO)c1O,-1,-4,6,2,2,0,.
O=C(OCC(=O)c1ccc[nH]1)c1ccc([N+](=O)[O-])cc1,3,6,1,5,8,5,.
Cc1ccc2nc(-c3ccccc3)oc(=O)c2c1,7,86*,0,4,1,4,69*
O=C(COC(=O)c1cccs1)Nc1ccc(Cl)cn1,1,67*,3,0,4,10,73*
Cc1ccc(C(=O)ONc2ccc(N=O)cc2)cc1,-8,57*,0,-14,10,-4,52*
COc1ccc(/C=C/C(=O)OCC(=O)NC(=O)NC(C)(C)C)cc1,-3,38*,8,-5,1,2,20
Cc1ccc(NC(=O)COC(=O)c2cccc(N3C(=O)c4ccccc4C3=O)c2)cc1,-5,38*,3,-2,11,2,27
O=C(COC(=O)/C=C/c1cccc(Cl)c1)NCCc1ccc(Cl)cc1Cl,-13,42*,1,2,8,8,44*
O=[N+]([O-])c1c(NCCCO)cc(Sc2ccc(Cl)cc2)c2nonc12,-1,-1,2,13,-1,8,.
CC(C)n1nc(C(=O)Nc2nc3ccc(S(C)(=O)=O)cc3s2)c2ccccc2c1=O,4,2,-3,2,-4,3,.
Cc1ccc(C(=O)NCCSc2c(C)[nH]c3ccccc23)cc1[N+](=O)[O-],-7,30*,8,5,6,6,19
Cn1cc(C=C2C(=O)OC3(CCCCC3)OC2=O)c2ccccc21,5,46*,16,1,6,7,46*
COc1ccccc1N1C(=O)c2ccccc2NC1c1ccncc1 (stereo unspecified),6,2,-7,-1,4,5,.
C=CCn1c(COc2ccc(C)cc2)nnc1SCC(=O)c1ccc(-c2ccccc2)cc1,.,.,.,-3,.,.,.
C#CCN(C1CC1)S(=O)(=O)c1ccccc1Br,.,.,.,0,.,.,.
COC(=O)[C@H]1C[C@@]2(CC=C(C)C)c3ccccc3N(C(=O)OC(C)(C)C)[C@H]2N1C(=O)OC(C)(C)C,.,.,.,-9,.,.,.
O=C(Nc1ccccc1F)O[C@@H]1CC[C@@]23CCCN2C(=O)CCC[C@H]3C1,.,.,.,0,.,.,.
O=C(CSc1nc2ccccc2o1)NC1CCCC1,3,2,7,3,4,3,.
SMILES,HTRA1 inhibitor,PAFAH2 inh,PAFAH1B2 inh,mABHD4 FP,pPAFAH inh,PAFAH1B3 FP inh,PAFAH2 confirm
O=C(COC(=O)C1=COCCO1)Nc1ccccc1,3,79*,4,-11,7,1,68*
CC(C)Cc1nnc(NC(=O)C23CC4CC(CC(C4)C2)C3)s1,-3,5,20,0,-1,0,.
COc1ccc(C(=O)OCC(=O)Nc2cc(C)c(C)cc2[N+](=O)[O-])cc1,-2,39*,-1,0,4,-2,32*
C=CCNC(=O)COC(=O)/C=C/c1cccs1,-5,49*,1,2,-2,6,26
C=CCn1c(=O)[nH]c2nc3cc(N=CN(C)C)c(C)cc3nc2c1=O,3,-1,2,0,4,2,.
CC(C)CN1C(=O)[C@]2(CC(=O)N(C)C2c2ccccc2)c2cc(-n3cc(CCCC#N)nn3)ccc21 (stereo partly specified),.,.,.,3,.,.,.
Cc1noc(C)c1COc1ccc(C(=O)OCC(=O)NC2CCCCC2C)cc1 (stereo unspecified),-7,77*,4,10,15,1,82*
COC1=C(c2ccccc2)C(=O)c2ccccc2C1=O,4,4,5,11,7,6,.
COc1ccc(/C=C/C(=O)OCC(=O)NC2CCCCCCC2)cc1,-13,86*,6,3,18,10,83*
Nc1nnc(CC(=O)N/N=C\c2ccc(-c3cccc(Cl)c3)o2)s1,-4,48*,5,3,16,12,19
COc1ccc2cc(-c3cn(C(=O)N(c4ccccc4)c4ccccc4)nn3)ccc2c1,.,.,.,-10,.,.,.
CCCCNC(=O)COC(=O)c1ccc(NC(C)=O)cc1,1,70*,5,-2,4,8,54*
Cc1ccc(C2CC(=O)N3CN(c4ccc(Br)cc4)CSC3=C2C#N)o1 (stereo unspecified),11,32*,4,9,56*,6,9
O=C(N[C@H]1C[C@@H]2O[C@@H](CO)CC[C@@H]2O[C@@H]1CCc1ccc(-c2cccnc2)cc1)c1cccc(F)c1,.,.,.,-8,.,.,.
CCCCNC(=O)COC(=O)c1ccc(C)c(NC(=O)c2ccco2)c1,-7,50*,-2,1,4,1,45*
Cc1ccc(-c2nc3ccccc3c(=O)o2)cc1,3,81*,-2,-4,-8,4,73*
CCOC(=O)C1=CN(Cc2ccco2)S(=O)(=O)NC1c1ccc(Br)cc1F (stereo unspecified),0,14,4,4,12,2,8
Cc1ccc(C)c(NC(=O)COC(=O)c2cccc(S(=O)(=O)N3CCCC3)c2)c1,4,.,.,3,.,.,.
CC(C)(C)OC(=O)/C=C/[C@H](CCCCl)Sc1ccc(C(C)(C)C)cc1,.,.,.,-9,.,.,.
O=C(COC(=O)/C=C/c1ccc(S(=O)(=O)N2CCOCC2)cc1)NC1CCCCCCC1,-14,53*,-1,-6,7,-3,32*
Nc1[nH]c(C(=O)c2ccccc2)c(-c2cccc3ccccc23)c1C(=O)NC1CCCCC1,.,.,.,-24,.,.,.
Cc1ccc2nc(-c3cccs3)oc(=O)c2c1,-29,54*,-1,-2,2,11,54*
O=S1(=O)c2c(cccc2N2CCSCC2)Oc2ccccc2CN1Cc1cn(Cc2ccc(Cl)cc2)nn1,.,.,.,-8,.,.,.

# Compound activity as filed in PubChem.
